# Source: ChEMBL document CHEMBL4819061, “New bioactive 5-arylcarboximidamidopyrazolo[3,4-c]pyridines: Synthesis, cytotoxic activity, mechanistic investigation and structure-activity relationships” (Eur J Med Chem, 2021)
# The source made the active and inactive calls. No cut-off for these calls is given here.
# Columns and labels:
# [1] = test system: MDA-MB-231; experiment: Cytotoxicity against human MDA-MB-231 cells assessed as reduction in cell viability incubated for 72 hrs by MTT assay; assay type: functional, cell-based; settings: MDA-MB-231, 72 h
# Procedure, shortened: (§1)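 Cancer lines (MDA-MB-231, HT-1080, PC-3) were grown in DMEM with 10% FBS and penicillin/streptomycin at 37 °C in 5% CO₂. About 5000 cells/well adhered overnight, then serial compound dilutions were added for 72 h, with matching DMSO dilutions (0.5–0.0008% v/v) as controls. MTT (1 mg/ml final, serum-free phenol-red-free DMEM) ran 4 h, was solubilised in 2-propanol, and OD read at 550 nm (ref 690). IC50 is the concentration halving OD versus untreated, mean of three independent experiments.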
# [2] = test system: HT-1080; experiment: Cytotoxicity against human HT-1080 cells assessed as reduction in cell viability incubated for 72 hrs by MTT assay; assay type: functional, cell-based; settings: HT-1080, 72 h; procedure, shortened: as §1
# [3] = test system: PC-3; experiment: Cytotoxicity against human PC-3 cells assessed as reduction in cell viability incubated for 72 hrs by MTT assay; assay type: functional, cell-based; settings: PC-3, 72 h; procedure, shortened: as §1
# [4] = test system: AG1523; experiment: Cytotoxicity against human AG01523 cells assessed as reduction in cell viability incubated for 72 hrs by MTT assay; assay type: cell-based; settings: AG1523, 72 h
# [5] = test system: HT-1080; experiment: Induction of cell cycle arrest in human HT1080 cells assessed as accumulation at G0/G1 phase at 2 uM incubated for 24 hrs by RNase/PI staining based flow cytometric analysis (reference value: 32.86 %); assay type: functional
# [6] = test system: HT-1080; experiment: Induction of cell cycle arrest in human HT1080 cells assessed as accumulation at S phase at 2 uM incubated for 24 hrs by RNase/PI staining based flow cytometric analysis (reference value: 19.59 %); assay type: functional
# [7] = test system: HT-1080; experiment: Induction of cell cycle arrest in human HT1080 cells assessed as accumulation at G2/M phase at 2 uM incubated for 24 hrs by RNase/PI staining based flow cytometric analysis (reference value: 47.55 %); assay type: functional
# [8] = test system: HT-1080; experiment: Induction of cell cycle arrest in human HT1080 cells assessed as accumulation at sub-diploid phase at 2 uM incubated for 24 hrs by RNase/PI staining based flow cytometric analysis (reference value: 5.36 %); assay type: functional
# [9] = test system: HT-1080; experiment: Inhibition of ERK phosphorylation in human HT-1080 cells at 20 uM after 15 mins by Western blotting analysis
# [10] = target: RAC-alpha serine/threonine-protein kinase (Homo sapiens) (UniProt P31749); experiment: Inhibition of AKT phosphorylation at Ser473 residue in human HT-1080 cells at 20 uM after 15 mins by Western blotting analysis; settings: time 15.0 mins
# Chain of RAC-alpha serine/threonine-protein kinase (Homo sapiens) (P31749 whole entry): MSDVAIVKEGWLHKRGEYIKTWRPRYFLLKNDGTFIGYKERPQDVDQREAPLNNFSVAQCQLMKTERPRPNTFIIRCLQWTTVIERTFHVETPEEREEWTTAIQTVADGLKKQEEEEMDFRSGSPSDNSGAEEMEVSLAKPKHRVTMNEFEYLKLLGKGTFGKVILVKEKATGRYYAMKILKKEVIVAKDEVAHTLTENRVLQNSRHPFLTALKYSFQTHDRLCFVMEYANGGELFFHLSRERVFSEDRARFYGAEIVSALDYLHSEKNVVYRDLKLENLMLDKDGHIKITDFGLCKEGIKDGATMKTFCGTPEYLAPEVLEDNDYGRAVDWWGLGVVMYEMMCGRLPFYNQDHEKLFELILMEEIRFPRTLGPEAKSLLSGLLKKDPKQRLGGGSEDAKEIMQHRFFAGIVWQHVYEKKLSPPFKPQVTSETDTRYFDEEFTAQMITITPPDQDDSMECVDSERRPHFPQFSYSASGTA
# [11] = test system: HT-1080; experiment: Induction of apoptosis in human HT-1080 cells assessed as increase in PARP cleavage at 2 uM after 24 hrs by Western blotting analysis
inhibition [10],Structure (SMILES),IC50 [1],IC50 [2],IC50 [3],IC50 [4],Percentage of cells in G0/G1 phase [5],Activity [6],Activity [7],Percent of cells in sub-diploid (sub-G1) phase [8],inhibition [9],Activity [11]
,COc1cc(Nc2nc(C(=N)Nc3ccc(N4CCN(C)CC4)cc3)cc3c(-c4ccccc4)n[nH]c23)cc(OC)c1OC,4.6 µM,3.4 µM,4.3 µM,,,,,,,
,COc1ccc(Cn2nc(-c3ccccc3)c3cc(C(=N)Nc4cccc(C(F)(F)F)c4)nc(NC4CCCCC4)c32)cc1,> 50 µM,,,,,,,,,
,COc1ccc(Cn2cc3cc(C(=N)Nc4cccc(C(F)(F)F)c4)ncc3n2)cc1,15.5 µM,13 µM,12.8 µM,,,,,,,
100%,COc1ccc(Cn2nc(-c3ccccc3)c3cc(C(=N)Nc4ccc(N5CCN(C)CC5)cc4)nc(N4CCOCC4)c32)cc1,1.13 µM,0.7 µM,4.58 µM,2.19 µM,34.31%,34.21%,31.48%,21.09%,Active,Active
,CN1CCN(c2ccc(NC(=N)c3cc4cn[nH]c4cn3)cc2)CC1,47.5 µM,31.3 µM,45.4 µM,,,,,,,
,Cn1nc(-c2ccccc2)c2cc(C(=N)Nc3ccccc3)ncc21,11.1 µM,17.4 µM,17.3 µM,,,,,,,
,CN1CCN(c2ccc(NC(=N)c3cc4cnn(C)c4cn3)cc2)CC1,30.2 µM,24 µM,32.3 µM,,,,,,,
,N=C(Nc1ccccc1)c1cc2cn[nH]c2cn1,> 50 µM,,,,,,,,,
,COc1ccc(Cn2nc(-c3ccccc3)c3cc(C(=N)Nc4ccccc4)ncc32)cc1,5.4 µM,4.7 µM,6.3 µM,,,,,,,
,CN1CCN(c2ccc(NC(=N)c3cc4cn(C)nc4cn3)cc2)CC1,20.5 µM,21 µM,24.8 µM,,,,,,,
,Cn1nc(-c2ccccc2)c2cc(C(=N)Nc3cccc(C(F)(F)F)c3)ncc21,21.4 µM,17.8 µM,20.9 µM,,,,,,,
,COc1ccc(Cn2cc3cc(C(=N)Nc4ccc(N5CCN(C)CC5)cc4)ncc3n2)cc1,8 µM,3.2 µM,9.9 µM,,,,,,,
100%,COc1ccc(Cn2nc(-c3ccccc3)c3cc(C(=N)Nc4ccc(N5CCN(C)CC5)cc4)ncc32)cc1,1.76 µM,1.09 µM,3.99 µM,10.2 µM,46.75%,17.27%,35.98%,17.77%,Active,Active
,CN1CCN(c2ccc(NC(=N)c3cc4c(-c5ccccc5)n[nH]c4cn3)cc2)CC1,15.9 µM,11.4 µM,17.1 µM,,,,,,,
,COc1ccc(Cn2nc(-c3ccccc3)c3cc(C(=N)Nc4ccc(N5CCN(C)CC5)cc4)nc(NC4CCCCC4)c32)cc1,1.29 µM,0.64 µM,3.54 µM,3.33 µM,38.53%,12.9%,48.57%,14.34%,Active,Active
,COc1cc(Nc2nc(C(=N)Nc3ccccc3)cc3c(-c4ccccc4)n[nH]c23)cc(OC)c1OC,4.5 µM,3.9 µM,5.8 µM,,,,,,,
,COc1ccc(Cn2nc(-c3ccccc3)c3cc(C(=N)Nc4ccccc4)nc(Nc4cc(OC)c(OC)c(OC)c4)c32)cc1,42.1 µM,11.1 µM,> 50 µM,,,,,,,
,N=C(Nc1cccc(C(F)(F)F)c1)c1cc2c(-c3ccccc3)n[nH]c2c(N2CCOCC2)n1,13.3 µM,6.8 µM,17.3 µM,,,,,,,
,N=C(Nc1ccccc1)c1cc2c(-c3ccccc3)n[nH]c2cn1,11 µM,22 µM,23 µM,,,,,,,
,COc1ccc(Cn2nc(-c3ccccc3)c3cc(C(=N)Nc4cccc(C(F)(F)F)c4)nc(Nc4cc(OC)c(OC)c(OC)c4)c32)cc1,> 50 µM,,,,,,,,,
